Screening results as filed in PubChem.
FID counter: compounds displacing fluorescent DNA intercalator, primary screen, artefact control for HCV NS3 helicase inhibitor project, biochemical, FID fluorescence. AID 1845, 2009. 0.17% of 290,000 active. inhibition, % at 7.9 µM. DNA fluorescent intercalator displacement; in the data active = inhibition above about 37%;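 also: higher means more ethidium bromide displaced from hairpin DNA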
RBBP9 inhibitor: human RBBP9 inhibitors, primary screen, biochemical, fluorescence polarization, FP-Rh probe, HTS | AID 1515, 2009 | recombinant RBBP9 | Serine hydrolase RBBP9 (Homo sapiens), O75884 | inhibition, % at 7.94 µM | 0.2% of 220,000 active;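 active = inhibition above the campaign mean of all tested compounds plus 3 SD, cut at about 14% in these data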
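Test system: recombinant human RBBP9. Quantity: 2.5 µM RBBP9 dispensing solution, before mixing. Detection: FP readout at 525/598 nm. Reagent: Serine-hydrolase probe FP-Rh, 375 nM pre-mixing. Measure: % inhibition. Control set: DMSO-treated enzyme wells and wells lacking RBBP9. Buffer or medium: Tris-NaCl-Pluronic buffer, pH 8.0. Times: preincubation 30 min plus labeling 45 min at 25 °C.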
Wee1 stabilizer: Wee1 degradation inhibitors, primary screen, cell-based, HeLa, Wee1K328M-luciferase, luminescence | Wee1-like protein kinase (Homo sapiens), P30291 | 1.2% of 220,000 active | HeLa Luc-Wee1K328M stability; 100% = proteasome inhibitor MG132 effect | reporter increase, % at 5 µM;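 active = activation above the mean of all tested compounds plus 3 SD, set per screening run, cut at about 8.8% in these data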;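 also: cells exposed to compound for 20 h before luminescence read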
Target sequence (P30291 whole entry K328M): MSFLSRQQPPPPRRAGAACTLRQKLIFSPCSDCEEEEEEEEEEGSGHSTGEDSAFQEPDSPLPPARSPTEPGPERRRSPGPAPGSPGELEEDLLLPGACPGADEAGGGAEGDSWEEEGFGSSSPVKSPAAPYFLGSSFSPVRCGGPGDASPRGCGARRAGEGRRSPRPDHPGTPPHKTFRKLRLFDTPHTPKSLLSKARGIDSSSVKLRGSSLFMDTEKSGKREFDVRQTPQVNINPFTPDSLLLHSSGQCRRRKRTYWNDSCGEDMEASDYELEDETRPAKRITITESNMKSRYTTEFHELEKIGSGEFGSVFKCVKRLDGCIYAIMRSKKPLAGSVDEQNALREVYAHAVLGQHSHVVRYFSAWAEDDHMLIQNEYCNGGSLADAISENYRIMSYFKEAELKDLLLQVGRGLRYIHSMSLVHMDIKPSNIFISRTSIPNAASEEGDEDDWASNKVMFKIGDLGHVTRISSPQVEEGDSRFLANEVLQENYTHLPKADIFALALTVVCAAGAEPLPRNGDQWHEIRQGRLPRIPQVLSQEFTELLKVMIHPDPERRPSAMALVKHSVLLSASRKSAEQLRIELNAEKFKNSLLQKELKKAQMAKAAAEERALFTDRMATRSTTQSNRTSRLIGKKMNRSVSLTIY
Rad51 HR inh: human RAD51 strand exchange inhibitors, primary screen, biochemical, fluorescence; hRad51 DNA strand exchange, fluorescence dequenching; 0.085% of 200,000 active; DNA repair protein RAD51 homolog 1 (Homo sapiens), Q06609; inhibition, % at 10 µM;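 active = inhibition above 40% at the single screening dose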
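Test system: preformed human Rad51 ssDNA filaments; also added: Donor/quencher-labelled 47-bp dsDNA substrate; doses: 10 µM final, single point; times: 37 °C 15-min filament assembly, 30-min compound preincubation, 15-min exchange; detection: FRET fluorescence dequenching, excitation 485 nm, emission 520 nm; read-out basis: Fluorescence-based percent inhibition, control- and blank-normalised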
Wee1 degr conf: Wee1 degradation inhibitors, confirmation, cell-based, HeLa, Wee1K328M-luciferase, luminescence, triplicate. shares compounds with Wee1 stabilizer. HeLa Luc-Wee1K328M degradation; vehicle 0%, proteasome-blocked wells 100%. activation, % at 5 µM. 4% of 1,100 active. AID 1410, 2008; in the data active = activation above about 8.9%
A number is an active result. Sampled rows, rich in hits. Any-hit rate of the full collection: about 1.2%.

`O=C(O)CCn1cc(/C=C2/NC(=S)N(c3ccccc3)C2=O)c(-c2ccccc2)n1` gave FID counter inactive, RBBP9 inhibitor inactive, Wee1 stabilizer inactive and Rad51 HR inh inactive.
CC(C)[C@H](NC(=O)c1ccco1)C(=O)OCC(=O)N1CC(=O)Nc2ccccc21 was read as FID counter inactive, RBBP9 inhibitor inactive, Wee1 stabilizer 14, Rad51 HR inh inactive and Wee1 degr conf inactive.
COc1cccc(N(CC(=O)N/N=C(\C)c2cccs2)S(C)(=O)=O)c1 was read as FID counter inactive, RBBP9 inhibitor inactive, Wee1 stabilizer 38.0, Rad51 HR inh inactive and Wee1 degr conf inactive.
Cc1ccc(-n2nnc3c(=O)n(CC(=O)N4CCOCC4)cnc32)cc1 was read as FID counter inactive, RBBP9 inhibitor inactive, Wee1 stabilizer 11.8, Rad51 HR inh inactive and Wee1 degr conf inactive.
Screening CCn1nnnc1-c1ccc(OC)c(S(=O)(=O)NCCc2ccccc2)c1 returned FID counter inactive, RBBP9 inhibitor inactive, Wee1 stabilizer inactive and Rad51 HR inh inactive.
Screening Cn1nnnc1SCc1ccc(CSc2nnnn2C)cc1 returned FID counter inactive, RBBP9 inhibitor inactive, Wee1 stabilizer inactive and Rad51 HR inh inactive.
For Cc1ccc(O)c(C(CC(=O)NCc2ccco2)c2ccccc2)c1 (configuration not stated) the results were FID counter inactive, RBBP9 inhibitor inactive, Wee1 stabilizer 11, Rad51 HR inh inactive and Wee1 degr conf inactive.
O=C(Nc1ccnn1C1CCN(Cc2ccccc2F)CC1)C1CCCC1 was read as FID counter inactive.
For O=C(Oc1ccccc1N1C(=O)C2CCCCC2C1=O)c1ccccc1 (configuration not stated) the results were FID counter inactive, RBBP9 inhibitor inactive and Wee1 stabilizer inactive.
Screening Cc1cc(CN2CCCC(CO)(Cc3cccc(Cl)c3)C2)n[nH]1 (configuration not stated) returned FID counter inactive, RBBP9 inhibitor inactive, Wee1 stabilizer 14 and Wee1 degr conf inactive.
For COc1ccc(C2c3ccc(O)cc3Oc3ncn(Cc4ccccc4)c(=N)c32)cc1OC (configuration not stated) the results were FID counter inactive, RBBP9 inhibitor inactive, Wee1 stabilizer 19, Rad51 HR inh inactive and Wee1 degr conf inactive.
For COc1ccc(S(=O)(=O)N2CCOCC2)cc1NC(=O)CCc1c[nH]c2ccccc12 the results were FID counter inactive, RBBP9 inhibitor inactive, Wee1 stabilizer inactive and Rad51 HR inh inactive.
Screening Cn1c(SCC(=O)c2ccccc2)nnc1-c1cnccn1 returned FID counter inactive, RBBP9 inhibitor inactive, Wee1 stabilizer 12.8, Rad51 HR inh inactive and Wee1 degr conf inactive.
For O=C1CCc2cc(S(=O)(=O)NC(Cc3ccccc3)C(=O)NC3CCCCC3)ccc2N1 (configuration not stated) the results were FID counter inactive, RBBP9 inhibitor inactive, Wee1 stabilizer 28 and Wee1 degr conf inactive.
For Nc1c(S(=O)(=O)c2cccs2)c2nc3ccccc3nc2n1/N=C/c1cccc(O)c1 the results were FID counter inactive, RBBP9 inhibitor inactive, Wee1 stabilizer inactive and Rad51 HR inh inactive.
Screening CCc1ccc2c(COC(=O)c3n[nH]c4ccccc34)cc(=O)oc2c1 returned FID counter inactive, RBBP9 inhibitor inactive, Wee1 stabilizer inactive and Rad51 HR inh inactive.
For C#CCOCCOCCOCCNc1nc(N2CCN(C(=O)[C@H](CCC(=O)O)n3cc(C(N)CC(C)C)nn3)CC2)nc(N2CCN(C(=O)[C@H](CCC(=O)O)n3cc(C(N)CC(C)C)nn3)CC2)n1 (some centres not stated) the results were FID counter inactive, RBBP9 inhibitor inactive, Wee1 stabilizer 11.9, Rad51 HR inh inactive and Wee1 degr conf inactive.
For CCSc1nnc(NC(=O)CSC2=NN3CCCC(=O)N=C3S2)s1 the results were FID counter inactive, RBBP9 inhibitor inactive, Wee1 stabilizer 17.1, Rad51 HR inh inactive and Wee1 degr conf inactive.
CCN(CCC(=O)Nc1cc([N+](=O)[O-])ccc1OC)Cc1ccccc1 was read as FID counter inactive, RBBP9 inhibitor inactive, Wee1 stabilizer 13 and Wee1 degr conf inactive.
Screening Cc1ccc(NCC(=O)Nc2cccc(F)c2)cc1S(=O)(=O)N1CCCCCC1 returned FID counter inactive.
Screening CCSc1nnc(NC(=O)COc2ccccc2[N+](=O)[O-])s1 returned FID counter inactive, RBBP9 inhibitor inactive, Wee1 stabilizer inactive and Rad51 HR inh inactive.
Screening CCCCN1C(=O)CC(Sc2ccccc2C(=O)O)C1=O (configuration not stated) returned FID counter inactive, RBBP9 inhibitor inactive and Wee1 stabilizer inactive.
For CCc1nc2cccnc2n1-c1ccc(CC(=O)NC(C)CC)cc1 (configuration not stated) the results were FID counter inactive.
CC(=O)c1ccc(OCC(=O)N2CCCC(Nc3ccc(C)c(C)c3)C2)cc1 (configuration not stated) was read as FID counter inactive.
For CCCCN1C(=O)NC(NC(=O)C2CC2)(C(F)(F)F)C1=O (configuration not stated) the results were FID counter inactive, RBBP9 inhibitor inactive, Wee1 stabilizer inactive and Rad51 HR inh inactive.
`S=C(NCc1ccc2c(c1)OCO2)NCc1ccc2c(c1)OCO2` gave FID counter inactive, RBBP9 inhibitor inactive, Wee1 stabilizer 11.7, Rad51 HR inh inactive and Wee1 degr conf inactive.
For CC12CCC(=O)N1C(C(=O)OCC(=O)Nc1ccc(Cl)c(Cl)c1)CS2 (configuration not stated) the results were FID counter inactive, RBBP9 inhibitor inactive, Wee1 stabilizer 20.9, Rad51 HR inh inactive and Wee1 degr conf inactive.
COc1cc(C(=O)Nc2cccc(-c3cn4cccnc4n3)c2)cc(OC)c1OC was read as FID counter inactive, RBBP9 inhibitor inactive, Wee1 stabilizer inactive and Rad51 HR inh inactive.
Screening CCN(CC)CCn1c(-c2ccc(C)cc2)nc(=S)c2c1CC(C)(C)OC2 returned FID counter inactive, RBBP9 inhibitor inactive, Wee1 stabilizer inactive and Rad51 HR inh inactive.
Screening CN(CC(O)COCc1ccccc1F)C1CCCCC1 (configuration not stated) returned FID counter inactive, RBBP9 inhibitor inactive, Wee1 stabilizer inactive and Rad51 HR inh inactive.
